# Sampled rows, rich in hits. Any-hit rate of the full collection: about 3%.
# HTR1E agonist: 5-HT1E (human) receptor agonism; P28566; CHO 5-HT1E Ga15 NFAT-bla reporter, FRET; 0% DMSO wells, 100% control agonist wells; activation, % at 6 µM; actives 0.69% (n = 65,000); AID 574;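 active = activation above a set limit, the screen-wide mean activation plus 3 SD, cut at about 8.5% in these data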;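 also: 100% = positive control agonist at 1 µM giving full maximal response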
# S1P3 agonist: agonists of human S1P3 receptor. Q99500. S1P3 NFAT-BLA reporter cells, agonism, FRET ratio; relative to 1 µM S1P, basal subtracted. activation, % at 4.5 µM. actives 0.1% (n = 60,000). AID 373;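 active = activation above the screen-wide mean plus 3 SD, cut at about 4.5% in these data, passing the limit was not always enough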
#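 Benchmarks: high control 1 µM S1P / System: stable CHO line with human S1P3, Gα16, NFAT-BLA reporter / Dosing: single compound concentration, 4.5 µM final / Timing: 4 h compound at 37 °C, 2 h substrate at RT / Measured by: FRET β-lactamase substrate fluorescence, excitation 405 nm, 460/535 nm emission ratio, background-subtracted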
# HTR1A agonist: 5-HT1a (human) receptor agonism. P08908. CHO 5-HT1a Ga15 NFAT-bla reporter, FRET ratio; 0% basal, 100% maximal reference agonist. activation, % at 10 µM. actives 0.56% (n = 65,000). AID 567;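 active = activation above the screen-wide mean activation plus 3 SD, cut at about 19% in these data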;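 also: 0% = DMSO wells and 100% = 5-CT at EC100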
# 5HT1E antag: antagonists of human 5-HT1E serotonin receptor; CHO 5-HT1E Ga15 NFAT-bla reporter, FRET, antagonist; P28566; inhibition, % at 6 µM; actives 0.99% (n = 65,000);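 active = inhibition above a set limit, the mean inhibition across every tested compound plus 3 SD, cut at about 29% in these data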;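 also: signal is the 460 over 535 nm emission ratio of beta-lactamase substrate; 0% = agonist plus DMSO wells and 100% = wells without agonist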
# 5HT1a antag: blocks the human serotonin 5-HT1a receptor. P08908. CHO 5-HT1a Ga15 NFAT-bla reporter, antagonist mode. inhibition, % at 10 µM. actives 0.68% (n = 62,000). AID 612;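 active = inhibition above the mean of all tested compounds plus 3 SD, cut at about 43% in these data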;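 also: receptor stimulated by 5-CT agonist at 100 nM near EC80; beta-lactamase reporter measured by ratiometric fluorescence of a cleavable substrate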
# S1P1 ag-PAM: S1P1 (human) agonism or agonism potentiation; activation, % at 9.5 µM; AID 449; S1P1 CRE-bla cells, forskolin, beta-lactamase FRET, potentiator mode; S1P1 agonist co-added at EC20, 2 nM; 100% = saturating reference agonist, 0% = basal; actives 0.57% (n = 56,000);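 active = activation above a cutoff set at the mean activation of all tested compounds plus 3 SD, cut at about 54% in these data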;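 also: forskolin at 4 µM as EC80 and the EC20 agonist is SEW2871; 100% = SEW2871 at its EC100 plus forskolin at EC80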
# Target sequence (P21453 whole entry, looked up): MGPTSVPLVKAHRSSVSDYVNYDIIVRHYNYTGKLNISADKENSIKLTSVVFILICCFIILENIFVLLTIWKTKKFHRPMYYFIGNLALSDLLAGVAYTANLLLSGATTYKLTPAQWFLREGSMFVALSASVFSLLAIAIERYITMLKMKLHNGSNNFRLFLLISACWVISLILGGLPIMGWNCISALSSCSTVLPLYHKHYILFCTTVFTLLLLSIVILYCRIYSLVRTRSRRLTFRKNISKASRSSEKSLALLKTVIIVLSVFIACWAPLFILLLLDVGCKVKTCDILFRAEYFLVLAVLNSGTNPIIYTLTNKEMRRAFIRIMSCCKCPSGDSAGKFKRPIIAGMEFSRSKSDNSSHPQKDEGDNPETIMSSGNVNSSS
# Starred values were filed as active, the others as inactive; . = not tested or not shown.
SMILES,HTR1E agonist,S1P3 agonist,HTR1A agonist,5HT1E antag,5HT1a antag,S1P1 ag-PAM
CCCCCn1c(NCc2ccco2)nc2ccccc21,22.5*,-0.5,-1.4,16.7,19.3,-12.2
c1ccc(-c2nc(-c3ccncc3)no2)cc1,0.5,-0.4,-0.3,0.9,-6.5,.
CCC(C(=O)Nc1cnccn1)c1ccccc1 (centres undefined),17.8*,-0.1,-2.5,-4.2,-2.7,-2.4
CCCc1cc(=O)[nH]c(Nc2ccc(N3CCCCC3)cc2)n1,-0.5,-2.1,-0.3,-0.3,14.3,9.6
Cc1ccc2c(c1)[nH]c1c(N3CCN(Cc4ccccc4)CC3)ncnc12,0.8,-2.3,-1.2,8.6,23.9,132.8*
O=C(Nc1nc2ccccc2n1CCOc1ccccc1)c1ccco1,0.0,0.0,0.4,-0.1,47.5*,9.2
Brc1ccccc1C1=Nn2c(nnc2-c2ccccc2)SC1,-0.9,-0.2,-1.9,32.8*,32.7,6.1
Cc1ccc(C)c(NC(=O)CSc2nc3c(c(=O)n2C)SC(C)C3)c1 (centres undefined),0.9,-0.5,2.5,3.8,-4.3,-9.3
COc1cccc(OCCN2CCN(c3ncnc4c3cnn4-c3ccccc3)CC2)c1,0.2,-4.2,5.6,-9.7,.,-0.6
CS(=O)(=O)N1CCCC(c2nc(-c3ccc(S(=O)(=O)NCc4ccccc4)cc3)no2)C1 (centres undefined),0.8,.,-2.3,-10.9,-6.3,.
O=C(Cn1cc2c(n1)CCCCC2)NC1CCN(Cc2ccccc2)CC1,0.5,0.6,28.5*,-0.6,7.0,-9.4
CCCC(=O)C1C(=O)CC(C)(C)C(c2cc(C)no2)C1=O (centres undefined),0.5,-0.2,0.2,-2.3,-7.3,.
COc1ccccc1C1CC(=O)Nc2cc3c(cc21)OCCO3 (centres undefined),-0.6,-1.0,-0.2,46.9*,26.9,-0.8
COc1ccc(C2(O)CCN(CCCCOc3ccccc3)CC2)cc1,0.1,0.1,-1.1,4.1,66.6*,2.0
COc1ccc(CNC(=O)CSc2ncnc3nc[nH]c23)cc1,-1.3,-0.7,-2.8,7.0,4.4,12.6
COc1ccccc1-c1nnc2n1N=C(c1ccc(O)c(O)c1)CS2,-0.7,-5.0,-0.4,65.6*,.,0.2
Cc1cccc(OCC(O)Cn2c(NCc3cccnc3)nc3c2c(=O)[nH]c(=O)n3C)c1 (centres undefined),-0.8,-0.9,-0.3,12.4,-13.3,-2.4
COC(=O)C1=C(C(=O)c2ccc(C)cc2)C(c2ccc(OC)c(OC)c2)n2nnnc2N1 (centres undefined),1.0,.,-0.6,-3.5,5.5,.
Nc1nonc1/C(=N/O)N1CCCC1,-0.7,0.1,130.4*,9.0,16.7,8.0
CN1CCN(c2nc(-c3ccncc3)nc3ccccc23)CC1,9.1*,-0.1,4.0,6.2,-3.9,.
N#CCCN(C(=O)CN1C(=O)NC2(CCCC2)C1=O)c1ccccc1F,0.6,.,82.1*,-0.4,-4.3,.
COc1ccc(OC)c(-n2nnnc2SCC(=O)NCc2ccc3c(c2)OCO3)c1,-0.3,0.8,-1.7,-1.9,-2.9,-7.9
Cc1noc(C)c1COc1cccc(C(=O)OCC(=O)N2CC(=O)Nc3ccccc32)c1,-0.6,-1.4,-1.7,38.2*,32.3,3.6
Cn1cc(/C=N/n2cnc3scc(-c4ccc(Cl)cc4)c3c2=O)c2ccccc21,-0.6,-2.2,-4.9,82.6*,71.1*,-16.6
Cc1ccc(SCc2cn3c(C)csc3n2)cc1,0.3,-0.3,-0.3,-2.7,-8.7,6.8
SMILES,HTR1E agonist,S1P3 agonist,HTR1A agonist,5HT1E antag,5HT1a antag,S1P1 ag-PAM
COCCCn1cnc2c(c1=O)c1nc3ccccc3nc1n2CCc1ccccc1,1.0,0.1,3.0,-29.6,.,-9.8
Cc1ccc(-c2ccc(/C=N/c3ncn[nH]3)o2)cc1Cl,0.5,-0.2,-2.1,-17.7,.,9.7
CC(C)(C)OC(=O)N[C@@H](Cc1ccccc1)c1nnc(S(=O)(=O)Cc2cccc(F)c2)o1,1.1,-0.9,-2.5,45.9*,67.3*,69.8*
CCOc1ccc(C2=Nn3c(nnc3-c3ccccc3OC)SC2)cc1,-0.6,-6.5,0.6,75.4*,.,-25.0
CCNc1nc(CC)nc2c1oc1ccccc12,-0.7,.,0.5,28.7*,4.1,.
Clc1ccc(Cn2ncc3c(NCCN4CCOCC4)ncnc32)cc1,-0.5,-0.1,-1.9,3.3,-10.2,-19.0
COCCN(C(=O)Cc1cccs1)c1nnc(-c2cccnc2)s1,-0.6,-0.4,-1.8,2.7,-13.2,23.9
Nc1nnc(CC(=O)NCc2ccccc2)s1,1.1,-1.7,-2.0,-7.3,3.6,19.1
Cc1ccccc1CS(=O)(=O)c1nnc([C@H](CC(C)C)NC(=O)OC(C)(C)C)o1,1.8,-0.1,3.3,36.1*,39.3,59.0
O=c1[nH]c2c(s1)C=Nc1ccccc1N2,0.7,0.1,-0.2,-2.6,7.9,.
CCOC(=O)CSc1nc2c(sc(=S)n2Cc2ccco2)c(=O)n1-c1ccccc1,-1.8,.,0.2,9.3,55.1*,.
COc1ccccc1N1CCN(Cc2cc(Br)c(O)c3ncccc23)CC1,13.8*,-0.5,-4.3,38.0*,64.7*,14.8
OC1CCCN(c2c3c(nc4cc(-c5cccc(Cl)c5)nn24)CCC3)C1 (centres undefined),-0.7,.,1.1,38.2*,7.3,.
CC(C)CC(=O)N1CCN(Cc2cccc(F)c2)CC1,0.8,-1.1,-0.4,8.4,1.0,-9.9
Cc1cccc(OCCn2c(NC(=O)c3ccco3)nc3ccccc32)c1,0.2,-1.1,-1.5,-10.4,54.7*,3.3
CCOC(=O)CNC(=O)Cn1cnc2sc(C)c(S(=O)(=O)N3CCC(C)CC3)c2c1=O,0.9,.,60.0*,-3.5,-10.8,.
CCOc1ccccc1OCC(O)CNC (centres undefined),2.1,-0.3,-0.1,-0.8,-8.5,16.8
Cc1ccc2[nH]c3c(N4CCN(Cc5ccccc5)CC4)ncnc3c2c1,-0.4,-1.9,2.0,21.3,.,33.0
Cc1cccc(-c2cc3nc4c(c(N5CCCC(O)C5)n3n2)CCC4)c1 (centres undefined),0.2,-0.7,-1.7,49.8*,20.4,-8.2
COC(=O)c1ccc2c(=O)n(C3CCCCC3)c(SCC#N)nc2c1,0.5,3.1,1.4,-0.9,-16.4,87.2*

# Assay outcomes from PubChem BioAssay.
